Data as given in ChEMBL document CHEMBL1126952, “Synthesis and antitumor properties of an anthraquinone bisubstituted by the copper chelating peptide Gly-Gly-L-His” (J Med Chem, 1993).

Key:
Mus musculus [1] = organism: Mus musculus; test: In vitro cytotoxicity against L1210 leukemia cell line; format: functional; settings: read-out: LD50 (the source's name)
Method in brief: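 L1210 mouse lymphocytic leukemia cells in RPMI 1640 with 10% (v/v) foetal calf serum, in exponential growth, seeded at 1.5 × 10^5 cells/mL in flasks; drug added at final 10^-9 to 10^-4 M for 3 days. Growth and viability counted by trypan blue staining; ID50 is the concentration inhibiting cell growth by 50% of control.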

Homo sapiens = organism: Homo sapiens; test: In vitro inhibitory activity against MCF-7 mammary cell line; format: functional; settings: MCF7, read-out: ID50 (the source's name)
Method in brief: (§1)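 Exponentially growing cells exposed 3 days to drug at final 10^-9 to 10^-4 M. L1210: RPMI 1640 + 10% FCS, seeded 1.5 × 10^5 cells/mL in flasks. MCF7: DMEM + 10% FCS, 10^5 cells/well in 6-well plates. Growth and viability by trypan blue counting; ID50 = concentration inhibiting growth by 50% of control.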

Mus musculus [2] = organism: Mus musculus; test: In vitro inhibitory activity against L1210 leukemia cell line; format: functional; settings: read-out: ID50 (the source's name); method in brief: as §1
Nucleic Acid = test: Thermal denaturation of calf-thymus DNA was evaluated; format: functional; settings: Bos taurus
Method in brief: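 Calf thymus DNA (% GC 42) at 2 × 10^-4 M in 0.1 SSC (0.15 M NaCl/0.015 M sodium citrate, pH 7.0). Six curves at P/DNA = 0, 0.2, 0.4, 0.6, 0.8 and 1. A260 followed from 20 to 95 °C at 1 °C/min in a 10-mm cell. Tm = midpoint of the hyperchromic transition.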

[3] = Therapeutic effect against P388 leukemia in mice on days 1, 5 and 9 after administration of 25 mg/kg dose expressed as median survival time of treated and control mice (in vivo); format: organism-based; design: dose 25 mg/kg; settings: mouse
Method in brief: (§2)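 DBA2 mice implanted ip with 10^6 P388 cells on D0; drug given ip on D1, D5, D9. Groups of 7 treated mice, 10 untreated controls. Mice weighed daily; study ended D45. T/C (%) = median survival time of treated over control group.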

[4] = Therapeutic effect against P388 leukemia in mice on days 1, 5 and 9 after administration of 5 mg/kg dose expressed as median survival time of treated and control mice (in vivo); format: organism-based; design: dose 5 mg/kg; settings: mouse; method in brief: as §2
[5] = Therapeutic effect against P388 leukemia in mice on days 1, 5 and 9 after administration of 10 mg/kg dose expressed as median survival time of treated and control mice (in vivo); format: organism-based; design: dose 10 mg/kg; settings: mouse; method in brief: as §2
[6] = Therapeutic effect against P388 leukemia in mice on days 1, 5 and 9 after administration of 1.6 mg/kg dose expressed as median survival time of treated and control mice (in vivo); format: organism-based; design: dose 1.6 mg/kg; settings: mouse; method in brief: as §2

With `NCC(=O)NCC(=O)N[C@@H](Cc1c[nH]cn1)C(=O)NCCNc1ccc(NCCNC(=O)[C@H](Cc2c[nH]cn2)NC(=O)CNC(=O)CN)c2c1C(=O)c1c(O)ccc(O)c1C2=O` [listing 1 of 2 here] the CC50 (Mus musculus [1]) was 70 nM, the IC50 (Homo sapiens) was 800 nM and the IC50 (Mus musculus [2]) was 50 nM.

`NCC(=O)NCC(=O)N[C@@H](Cc1c[nH]cn1)C(=O)NCCNc1ccc(NCCNC(=O)[C@@H](Cc2c[nH]cn2)NC(=O)CNC(=O)CN)c2c1C(=O)c1c(O)ccc(O)c1C2=O` gave a ΔTm (Nucleic Acid) of 17.1 °C.

Compound `NCCCC(NC(=O)[C@@H](Cc1c[nH]cn1)NC(=O)CNc1ccc(O)c2c1C(=O)c1c(O)ccc(O)c1C2=O)C(=O)O` (stereo partly drawn) has a ΔTm (Nucleic Acid) of 11.3 °C.

`NCC(=O)NCC(=O)N[C@@H](Cc1c[nH]cn1)C(=O)NCCNc1ccc(NCCNC(=O)[C@H](Cc2c[nH]cn2)NC(=O)CNC(=O)CN)c2c1C(=O)c1c(O)ccc(O)c1C2=O` [listing 2 of 2 here] showed a T/C [3] of 230, a T/C [4] of 140 and a T/C [5] of 150.

`O=C1c2c(O)ccc(O)c2C(=O)c2c(NCCNCCO)ccc(NCCNCCO)c21` [MITOXANTRONE] gave a ΔTm (Nucleic Acid) of 15.9 °C, a T/C [6] of 190 and a CC50 (Mus musculus [1]) of 7 nM. It also gave an IC50 (Homo sapiens) of 270 nM and an IC50 (Mus musculus [2]) of 7 nM.
